Results from ChEMBL document CHEMBL2434926, “New di(hetero)arylethers and di(hetero)arylamines in the thieno[3,2-b]pyridine series: synthesis, growth inhibitory activity on human tumor cell lines and non-tumor cells, effects on cell cycle and on programmed cell death” (Eur J Med Chem, 2013).
Activity calls are given as the source filed them. No cut-off for these calls is given here.

Tests used:
NCI-H460 [1] = experiment: Induction of apoptosis in human NCI-H460 cells at GI50 after 48 hrs by TUNEL assay relative to DMSO-treated control; format: functional
Outline: (§1)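 NCI-H460 seeded at 1 × 10^5 cells/well, grown 24 h at 37 °C, treated with compound at GI50, DMSO vehicle or medium for 24 h or 48 h. Fixed in 4% paraformaldehyde 30 min, cytospun, permeabilized with ice-cold 0.1% Triton X-100 in 0.1% sodium citrate 2 min, TUNEL reaction mix (enzyme 1:20) 1 h, DAPI counterstain. Fluorescence microscopy counting at least 500 cells per slide (about 300 in some 48 h samples). Mean ± SEM of three independent experiments; two-tailed paired t-test versus DMSO.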

NCI-H460 [2] = experiment: Induction of apoptosis in human NCI-H460 cells at GI50 after 24 hrs by TUNEL assay; format: functional, cell-based; outline: as §1
NCI-H460 [3] = experiment: Cell cycle arrest in human NCI-H460 cells assessed as accumulation at sub-G1 phase at GI50 after 24 hrs by propidium iodide staining-based flow cytometry; format: functional
[4] = Growth inhibition of PLP2 cells after 48 hrs by SRB assay; format: cell-based, Sus scrofa; conditions: pig
Outline: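 Porcine liver primary cells (PLP2), established by the authors, subcultured before confluence, seeded 1.0 × 10^4 cells/well in DMEM with 10% FBS and penicillin/streptomycin. Treated 48 h with compound solutions, then sulforhodamine B read-out. GI50 is the concentration inhibiting 50% of net growth; three independent experiments in triplicate, mean ± SD; ellipticine positive control.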

HCT-15 = experiment: Growth inhibition of human HCT15 cells after 48 hrs by SRB assay; format: functional; conditions: HCT-15, 48 h
Outline: (§2)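 Sulforhodamine B assay. MCF-7, NCI-H460, HCT15 kept in RPMI-1640 with 10% heat-inactivated FBS and 2 mM glutamine, seeded 7.5 × 10^3 cells/well. HeLa and HepG2 kept in DMEM with 10% FBS, 2 mM glutamine and penicillin/streptomycin, seeded 1.0 × 10^4 cells/well. Cultures at 37 °C, 5% CO2. GI50 is the concentration giving 50% inhibition of net growth; three independent experiments in triplicate, mean ± SD; ellipticine positive control.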

HeLa = experiment: Growth inhibition of human HeLa cells after 48 hrs by SRB assay; format: functional; outline: as §2
NCI-H460 [5] = experiment: Growth inhibition of human NCI-H460 cells after 48 hrs by SRB assay; format: functional; conditions: NCI-H460, 48 h; outline: as §2
MCF7 [6] = experiment: Growth inhibition of human MCF7 cells after 48 hrs by SRB assay; format: functional; conditions: MCF7, 48 h; outline: as §2
HepG2 = experiment: Growth inhibition of human HepG2 cells after 48 hrs by SRB assay; format: functional; conditions: HepG2, 48 h; outline: as §2
[7] = Growth inhibition of human A375-C5 cells; format: functional
NCI-H460 [8] = experiment: Growth inhibition of human NCI-H460 cells; format: functional
MCF7 [9] = experiment: Growth inhibition of human MCF7 cells; format: functional
[10] = Growth inhibition of human A375-C5 cells after 48 hrs by SRB assay; format: functional; conditions: A375-C5, 48 h

Compound | Activity (NCI-H460 [1]) [%] | Activity (NCI-H460 [2]) | Activity (NCI-H460 [3]) | GI50 at 48 h [4] [µM] | GI50 (HCT-15) [µM] | GI50 (HeLa) [µM] | GI50 (NCI-H460 [5]) [µM] | GI50 (MCF7 [6]) [µM] | GI50 (HepG2) [µM] | GI50 [7] [µM] | GI50 (NCI-H460 [8]) [µM] | GI50 (MCF7 [9]) [µM] | GI50 [10] [µM]
COc1cccc(Nc2ccnc3ccsc23)c1 | >30 | Active | Active | 1.94 | 0.31 | 0.09 | 0.28 | 0.25 | 5.02 | – | – | – | –
Fc1cccc(Oc2ccnc3ccsc23)c1 | – | – | – | > 125 | 103 | 34.5 | 103 | 102 | 42.6 | – | – | – | –
Fc1cccc(Nc2ccnc3ccsc23)c1 | – | – | – | 119 | 70.7 | 69.2 | 77.5 | 63.7 | 32 | – | – | – | –
Fc1ccc(Oc2ccnc3ccsc23)cc1 | – | – | – | > 125 | 88.1 | 33.8 | 101 | 98.5 | 45.1 | – | – | – | –
COc1cccc(Oc2ccnc3ccsc23)c1 | >30 | Active | Active | 26.7 | 0.39 | 3.14 | 1.04 | 1.56 | 2.7 | – | – | – | –
COc1ccc(Oc2ccnc3ccsc23)cc1 | – | – | – | 94.5 | 86 | 49.4 | 86.8 | 93.3 | 53.2 | – | – | – | –
COC(=O)c1sc2cc(Oc3cccc(OC)c3OC)cnc2c1N | – | – | – | – | – | – | – | – | – | 1 | 1 | 1 | –
Fc1ccc(Nc2ccnc3ccsc23)cc1 | – | – | – | 100 | 91.2 | 77.5 | 78.5 | 80.7 | 26.3 | – | – | – | –
COc1ccc(Nc2ccnc3ccsc23)cc1 | – | – | – | 22.7 | 25.9 | 20.4 | 19.4 | 20.2 | 22.1 | – | – | – | –
COC(=O)c1sc2cccnc2c1Nc1ccc(OC)cc1N | – | – | – | – | – | – | 1 | 1 | 1 | – | – | – | 1
COc1ccccc1Nc1ccnc2ccsc12 | >30 | Active | Active | 6.56 | 5.91 | 1.4 | 5.4 | 5.88 | 18 | – | – | – | –
COc1ccccc1Oc1ccnc2ccsc12 | – | – | – | > 125 | 91.2 | 28.9 | 94.2 | 90.9 | 62.7 | – | – | – | –
Fc1ccccc1Oc1ccnc2ccsc12 | – | – | – | 87.2 | 97.2 | 50.3 | 78 | 74.3 | 16.4 | – | – | – | –
Fc1ccccc1Nc1ccnc2ccsc12 | – | – | – | 115 | 86.7 | 26.4 | 79.5 | 94.4 | 25.8 | – | – | – | –
Cc1c2ccncc2c(C)c2c1[nH]c1ccccc12 [ELLIPTECINE] | – | – | – | 2.06 | 1.91 | 3.28 | 5.77 | 4.32 | 5.38 | – | – | – | –
COC(=O)c1sc2cc(Oc3cccc(OC)c3)cnc2c1N | – | – | – | – | – | – | – | – | – | 1 | 1 | 1 | –
